Data taken from ChEMBL document CHEMBL2417414, “Total synthesis and biological evaluation of clavaminol-G and its analogs” (Eur J Med Chem, 2013).
Values after ≈ are worked out from the molar mass of the structure shown.

Legend:
HeLa = assay: Cytotoxicity against human HeLa cells by MTT assay; assay type: functional, cell-based
Summary of the method: (§1)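 MTT assay on ATCC lines: A549 (CCL-185, alveolar adenocarcinoma), HeLa (CCL-2, cervical), MDA-MB-231 (HTB-26) and MCF7 (HTB-22, breast adenocarcinoma). IC50 calculated from absorbance dose–response curves. Values are the average of two independent experiments.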

MDA-MB-231 = assay: Cytotoxicity against human MDA-MB-231 cells by MTT assay; assay type: functional, cell-based; summary of the method: as §1
A549 = assay: Cytotoxicity against human A549 cells by MTT assay; assay type: functional, cell-based; summary of the method: as §1
MCF7 = assay: Cytotoxicity against human MCF7 cells by MTT assay; assay type: functional, cell-based; summary of the method: as §1
Pseudomonas aeruginosa = assay: Antibacterial activity against Pseudomonas aeruginosa MTCC 2453 after 24 hrs by well diffusion method; assay type: functional; settings: MTCC 2453, 24 h
Summary of the method: (§2)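 MTCC strains spread on Mueller-Hinton agar plates with 0.1 mL of suspension at 1.5 × 10^8 CFU/mL (0.5 McFarland). Neomycin served as the antibacterial control, fluconazole and miconazole as antifungal controls, and DMSO as the negative control. Plates incubated 24 h at 30 °C. MIC was taken as the lowest amount giving an inhibition zone. Duplicates, mean reported.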

Candida albicans [1] = assay: Antifungal activity against Candida albicans MTCC 7315 after 24 hrs by well diffusion method; assay type: functional; settings: MTCC 7315, 24 h
Summary of the method: (§3)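 Agar well diffusion on Mueller-Hinton agar seeded with 0.1 mL of suspension at 1.5 × 10^8 CFU/mL (0.5 McFarland). Fluconazole and miconazole served as positive controls, DMSO as negative control. Plates incubated 24 h at 30 °C. MIC taken as the lowest amount giving an inhibition zone; duplicates, mean reported.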

Candida albicans [2] = assay: Antifungal activity against Candida albicans MTCC 4748 after 24 hrs by well diffusion method; assay type: functional; settings: MTCC 4748, 24 h; summary of the method: as §3
Candida albicans [3] = assay: Antifungal activity against Candida albicans MTCC 3958 after 24 hrs by well diffusion method; assay type: functional; settings: MTCC 3958, 24 h; summary of the method: as §3
Escherichia coli = assay: Antibacterial activity against Escherichia coli MTCC 739 after 24 hrs by well diffusion method; assay type: functional; settings: MTCC 739, 24 h; summary of the method: as §2
[Candida] aaseri = Antifungal activity against Candida aaseri MTCC 1962 after 24 hrs by well diffusion method; assay type: functional; settings: Yamadazyma aaseri, MTCC 1962, 24 h; summary of the method: as §2
Pichia sporocuriosa = assay: Antifungal activity against Issatchenkia hanoiensis MTCC 4755 after 24 hrs by well diffusion method; assay type: functional; settings: MTCC 4755, 24 h; summary of the method: as §2
Nakaseomyces glabratus = assay: Antifungal activity against Candida glabrata MTCC 3019 after 24 hrs by well diffusion method; assay type: functional; settings: MTCC 3019, 24 h; summary of the method: as §2
Micrococcus luteus = assay: Antibacterial activity against Micrococcus luteus MTCC 2470 after 24 hrs by well diffusion method; assay type: functional; settings: MTCC 2470, 24 h; summary of the method: as §2
Pichia kudriavzevii = assay: Antifungal activity against Issatchenkia orientalis MTCC 3020 after 24 hrs by well diffusion method; assay type: functional; settings: MTCC 3020, 24 h; summary of the method: as §2
Candida parapsilosis = assay: Antifungal activity against Candida parapsilosis MTCC 1744 after 24 hrs by well diffusion method; assay type: functional; settings: Lodderomyces parapsilosis, MTCC 1744, 24 h; summary of the method: as §2
Raoultella planticola = assay: Antibacterial activity against Klebsiella planticola MTCC 530 after 24 hrs by well diffusion method; assay type: functional; settings: MTCC 530, 24 h; summary of the method: as §2
Staphylococcus aureus [4] = assay: Antibacterial activity against Staphylococcus aureus MLS16 MTCC 2940 after 24 hrs by well diffusion method; assay type: functional; settings: MLS16 MTCC 2940, 24 h; summary of the method: as §2
Staphylococcus aureus [5] = assay: Antibacterial activity against Staphylococcus aureus MTCC 96 after 24 hrs by well diffusion method; assay type: functional; settings: MTCC 96, 24 h; summary of the method: as §2
Candida albicans [6] = assay: Antifungal activity against Candida albicans MTCC 183 after 24 hrs by well diffusion method; assay type: functional; settings: MTCC 183, 24 h; summary of the method: as §3
Candida albicans [7] = assay: Antifungal activity against Candida albicans MTCC 854 after 24 hrs by well diffusion method; assay type: functional; settings: MTCC 854, 24 h; summary of the method: as §3
Candida albicans [8] = assay: Antifungal activity against Candida albicans MTCC 3018 after 24 hrs by well diffusion method; assay type: functional; settings: MTCC 3018, 24 h; summary of the method: as §3
Candida albicans [9] = assay: Antifungal activity against Candida albicans MTCC 3017 after 24 hrs by well diffusion method; assay type: functional; settings: MTCC 3017, 24 h; summary of the method: as §3
Candida albicans [10] = assay: Antifungal activity against Candida albicans MTCC 1637 after 24 hrs by well diffusion method; assay type: functional; settings: MTCC 1637, 24 h; summary of the method: as §3
Bacillus subtilis = assay: Antibacterial activity against Bacillus subtilis MTCC 121 after 24 hrs by well diffusion method; assay type: functional; settings: MTCC 121, 24 h; summary of the method: as §2
[11] = Homo sapiens, HeLa, read-out: IC50
[12] = Homo sapiens, MDA-MB-231, read-out: IC50
[13] = Homo sapiens, A549, read-out: IC50
[14] = Homo sapiens, MCF7, read-out: IC50

## CCCCCCCCCC(O)CNC(C)=O (stereo not drawn)
HeLa; hela
  IC50: Not Active
MDA-MB-231; mda-mb-231
  IC50: Not Active
A549; a549
  IC50: Not Active
MCF7; mcf7
  IC50: Not Active

## CCCCCCCCCC(O)CN (stereo not drawn)
Pseudomonas aeruginosa
  MIC: 18.8 µg/mL (≈ 100 µM)
Candida albicans [1]
  MIC: 18.8 µg/mL (≈ 100 µM)
Candida albicans [2]
  MIC: 18.8 µg/mL (≈ 100 µM)
HeLa; [11]
  IC50: 4.36 µM
Candida albicans [3]
  MIC: 18.8 µg/mL (≈ 100 µM)
Escherichia coli
  MIC: 18.8 µg/mL (≈ 100 µM)
[Candida] aaseri
  MIC: 18.8 µg/mL (≈ 100 µM)
Pichia sporocuriosa
  MIC: 18.8 µg/mL (≈ 100 µM)
MDA-MB-231; [12]
  IC50: 4.02 µM
Nakaseomyces glabratus
  MIC: 18.8 µg/mL (≈ 100 µM)
Micrococcus luteus
  MIC: 18.8 µg/mL (≈ 100 µM)
Pichia kudriavzevii
  MIC: 18.8 µg/mL (≈ 100 µM)
Candida parapsilosis
  MIC: 18.8 µg/mL (≈ 100 µM)
Raoultella planticola
  MIC: 18.8 µg/mL (≈ 100 µM)
Staphylococcus aureus [4]
  MIC: 18.8 µg/mL (≈ 100 µM)
Staphylococcus aureus [5]
  MIC: 18.8 µg/mL (≈ 100 µM)
Candida albicans [6]
  MIC: 18.8 µg/mL (≈ 100 µM)
Candida albicans [7]
  MIC: 18.8 µg/mL (≈ 100 µM)
Candida albicans [8]
  MIC: 18.8 µg/mL (≈ 100 µM)
A549; [13]
  IC50: 6.78 µM
Candida albicans [9]
  MIC: 18.8 µg/mL (≈ 100 µM)
Candida albicans [10]
  MIC: 18.8 µg/mL (≈ 100 µM)
Bacillus subtilis
  MIC: 18.8 µg/mL (≈ 100 µM)
MCF7; [14]
  IC50: 3.88 µM

## COC(=O)CCCCCCCCC(O)CN (stereo not drawn)
HeLa; [11]
  IC50: 3.59 µM
MDA-MB-231; [12]
  IC50: 29.8 µM
A549; [13]
  IC50: 7.89 µM
MCF7; [14]
  IC50: 10.2 µM

## NCC(O)CCCCCCCCC(=O)O (stereo not drawn)
HeLa; hela
  IC50: Not Active
MDA-MB-231; mda-mb-231
  IC50: Not Active
A549; a549
  IC50: Not Active
MCF7; mcf7
  IC50: Not Active

## NCC(O)CCCCCCCCCO (stereo not drawn)
HeLa; [11]
  IC50: 8.79 µM
MDA-MB-231; mda-mb-231
  IC50: Not Active
A549; [13]
  IC50: 16.2 µM
MCF7; mcf7
  IC50: Not Active

## COc1cccc2c1C(=O)c1c(O)c3c(c(O)c1C2=O)C[C@@](O)(C(=O)CO)C[C@@H]3O[C@H]1C[C@H](N)[C@H](O)[C@H](C)O1 [DOXORUBICIN]
MDA-MB-231; [12]
  IC50: 0.5 µM
MCF7; [14]
  IC50: 1.05 µM

## OC(Cn1cncn1)(Cn1cncn1)c1ccc(F)cc1F [FLUCONAZOLE]
Candida albicans [1]
  MIC: 37.5 µg/mL (≈ 122 µM)
Candida albicans [2]
  MIC: 37.5 µg/mL (≈ 122 µM)
Candida albicans [3]
  MIC: 75 µg/mL (≈ 245 µM)
[Candida] aaseri
  MIC: 37.5 µg/mL (≈ 122 µM)
Pichia sporocuriosa
  MIC: 75 µg/mL (≈ 245 µM)
Nakaseomyces glabratus
  MIC: 75 µg/mL (≈ 245 µM)
Pichia kudriavzevii
  MIC: 150 µg/mL (≈ 490 µM)
Candida parapsilosis
  MIC: 18.8 µg/mL (≈ 61.2 µM)
Candida albicans [6]
  MIC: 37.5 µg/mL (≈ 122 µM)
Candida albicans [7]
  MIC: 37.5 µg/mL (≈ 122 µM)
Candida albicans [8]
  MIC: 37.5 µg/mL (≈ 122 µM)
Candida albicans [9]
  MIC: 75 µg/mL (≈ 245 µM)
Candida albicans [10]
  MIC: 75 µg/mL (≈ 245 µM)

## Clc1ccc(COC(Cn2ccnc2)c2ccc(Cl)cc2Cl)c(Cl)c1 (stereo not drawn) [MICONAZOLE]
Candida albicans [1]
  MIC: 9.37 µg/mL (≈ 22.5 µM)
Candida albicans [2]
  MIC: 9.37 µg/mL (≈ 22.5 µM)
Candida albicans [3]
  MIC: 9.37 µg/mL (≈ 22.5 µM)
[Candida] aaseri
  MIC: 9.37 µg/mL (≈ 22.5 µM)
Pichia sporocuriosa
  MIC: 9.37 µg/mL (≈ 22.5 µM)
Nakaseomyces glabratus
  MIC: 9.37 µg/mL (≈ 22.5 µM)
Pichia kudriavzevii
  MIC: 9.37 µg/mL (≈ 22.5 µM)
Candida parapsilosis
  MIC: 9.37 µg/mL (≈ 22.5 µM)
Candida albicans [6]
  MIC: 9.37 µg/mL (≈ 22.5 µM)
Candida albicans [7]
  MIC: 9.37 µg/mL (≈ 22.5 µM)
Candida albicans [8]
  MIC: 9.37 µg/mL (≈ 22.5 µM)
Candida albicans [9]
  MIC: 9.37 µg/mL (≈ 22.5 µM)
Candida albicans [10]
  MIC: 9.37 µg/mL (≈ 22.5 µM)
